According to ChEMBL document CHEMBL3085690, “Naturally occurring antimicrobial peptide OH-CATH30 selectively regulates the innate immune response to protect against sepsis” (J Med Chem, 2013):
Calls of active or inactive are those of the source. The calls are words filed in the database; no cut-off is given here. Peptide text beside a SMILES is read from it.

How the values were obtained:
RAW264.7 [1] = experiment: Induction of H2O2 production in mouse RAW264.7 cells; assay type: functional, cell-based
Mus musculus [2] = experiment: Stimulation of innate immune response in Kunming mouse assessed as protection against Staphylococcus aureus ATCC 25923-induced mortality by measuring survival rate at 10 mg/kg, ip administered 5 hrs before bacterial infection measured up to 7 days; assay type: functional; conditions: route intraperitoneal
Procedure, shortened: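 Female Kunming mice (18−22 g) received a single ip dose in sterile saline 5 h before ip challenge with P. aeruginosa 27853 (8 × 10^7 CFU/mouse; n = 8) or S. aureus 25923 (2 × 10^8 CFU/mouse; n = 10). Mice were checked every 6 h for up to 7 days, with a humane end point. Curves were compared by log-rank test.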

BMDM [3] = experiment: Increase of IL-1Ra protein level in mouse BMDM at 20 ug/ml after 18 hrs by ELISA; assay type: functional
Procedure, shortened: (§1)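 Bone marrow-derived macrophages (RPMI 1640, 10% FCS, 20% L929-conditioned medium) stimulated with peptide for 18 h. Cytokines and chemokines in culture supernatant quantified by sandwich ELISA. Mean ± SD from three independent experiments, unpaired t test.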

BMDM [4] = experiment: Induction of CCL7 mRNA up-regulation in mouse BMDM at 20 ug/ml after 3 hrs by qRT-PCR analysis; assay type: functional
Procedure, shortened: (§2)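 Murine BMDMs stimulated with peptide, then target mRNA quantified by qRT-PCR. Expression normalized to GAPDH, with untreated cells set to 1.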

Mus musculus [5] = experiment: Stimulation of innate immune response in bacteria infected Kunming mouse assessed as eradicate invading bacteria at 10 mg/kg, ip after 8 hrs; assay type: functional, organism-based; parameters: dose 10 mg/kg
[6] = target: Mitogen-activated protein kinase 1 and 3 (ERK2 and ERK1) (Mus musculus) (UniProt P63085+Q63844); experiment: Activation of ERK1/2 in mouse BMDM assessed as phosphorylation at 10 ug/ml after 15 to 30 mins by Western blotting; assay type: protein assay
Procedure, shortened: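 BMDMs (bone marrow cells grown in RPMI 1640 with 10% FCS and 20% L929-conditioned medium) stimulated, then lysates run on 10% SDS-PAGE and transferred to PVDF. Membranes blocked with 5% BSA and probed with phospho-ERK1/2 and total ERK1/2 antibodies, or with anti-IκBα. HRP anti-rabbit secondary, chemiluminescent detection.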

[7] = target: MAP kinase p38 (Homo sapiens) (UniProt O15264+Q15759+Q16539+P53778); experiment: Activation of p38 kinase in mouse BMDM assessed as phosphorylation at 10 ug/ml by Western blotting; assay type: protein assay; conditions: TDE = time-dependent effect, target entry is the homologue from another species
Procedure, shortened: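 BMDMs cultured in RPMI 1640 with 10% FCS and 20% L929-conditioned medium. Lysates separated by 10% SDS-PAGE, blotted to PVDF and blocked in 5% BSA. Probed for phospho-JNK/JNK or phospho-p38/p38, then HRP goat anti-rabbit IgG, chemiluminescence read-out.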

Mus musculus [8] = experiment: Stimulation of innate immune response in Kunming mouse assessed as protection against drug-resistant Staphylococcus aureus-induced mortality by measuring survival rate at 10 mg/kg, ip administered 5 hrs before bacterial infection measured up to 7 days; assay type: functional; conditions: route intraperitoneal
Procedure, shortened: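 Female Kunming mice (18−22 g) were dosed ip in sterile saline at 10 mg/kg, 5 h before ip challenge with clinical drug-resistant isolates: E. coli (n = 12), P. aeruginosa (n = 10) or S. aureus (n = 15). Survival was recorded for up to 7 days, with checks every 6 h and euthanasia by CO2 at the humane end point.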

BMDM [9] = experiment: Increase of CXCL2 production in mouse BMDM after 6 hrs by ELISA in presence of WRW4; assay type: functional
RAW264.7 [10] = experiment: Induction of phagocytic activity in mouse RAW264.7 cells using fluorescently labeled Escherichia coli up to 2 hrs by fluorescent assay; assay type: functional, cell-based
[11] = Increase of CXCL2 production in mouse BMDM after 6 hrs by ELISA in presence of MEK1/2 inhibitor U0126; assay type: functional
[12] = Half life in Kunming mouse at 10 mg/kg, ip; assay type: ADME, organism-based; parameters: dose 10 mg/kg, route intraperitoneal; conditions: in vivo
BMDM [13] = experiment: Increase of CXCL2 production in mouse BMDM after 6 hrs by ELISA in presence of TLR4/MD2 Ab; assay type: functional
Mus musculus [14] = experiment: Stimulation of innate immune response in Kunming mouse assessed as increase of leukocytes in peritoneal lavage at 10 mg/kg, ip after 5 hrs; assay type: functional, organism-based; parameters: dose 10 mg/kg
Procedure, shortened: (§3)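 Female Kunming mice were given peptide ip at 10 mg/kg. At 5 h, peritoneal cells were recovered by lavage with 2 mL PBS and counted. Cells were stained with anti-F4/80-PE and GR1-FITC for 30 min at room temperature and typed by flow cytometry: neutrophils GR1+/F4/80−, resident monocytes/macrophages GR1−/F4/80+, inflammatory monocytes GR1+/F4/80+. Data are mean ± SD from three mice, unpaired t test.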

Mus musculus [15] = experiment: Stimulation of innate immune response in Kunming mouse assessed as increase of monocytes/macrophages in peritoneal lavage at 10 mg/kg, ip after 5 hrs; assay type: functional, organism-based; parameters: dose 10 mg/kg; procedure, shortened: as §3
BMDM [16] = experiment: Induction of CCL3 mRNA up-regulation in mouse BMDM at 20 ug/ml after 3 hrs by qRT-PCR analysis; assay type: functional; procedure, shortened: as §2
Mus musculus [17] = experiment: Stimulation of innate immune response in Kunming mouse assessed as increase of IL-6 level in peritoneal lavage at 10 mg/kg, ip after 5 hrs; assay type: functional, organism-based; parameters: dose 10 mg/kg
Procedure, shortened: (§4)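 Female Kunming mice (18−22 g) received a single ip injection of peptide at 10 mg/kg in sterile saline. Peritoneal lavage was collected in 2 mL of cold sterile saline 5 h later, and cytokines and chemokines were measured by ELISA. Data are mean ± SD from four mice, compared by unpaired t test.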

BMDM [18] = experiment: Increase of IL-10 protein level in mouse BMDM at 20 ug/ml after 18 hrs by ELISA; assay type: functional; procedure, shortened: as §1
[19] = Induction of IL-1Ra mRNA up-regulation in mouse BMDM at 20 ug/ml after 3 hrs by qRT-PCR analysis relative to control; assay type: functional; procedure, shortened: as §2
[20] = Induction of IL-6 mRNA up-regulation in mouse BMDM at 20 ug/ml after 3 hrs by qRT-PCR analysis relative to control; assay type: functional; procedure, shortened: as §2
BMDM [21] = experiment: Increase of CXCL2 production in mouse BMDM after 6 hrs by ELISA in presence of pertussis toxin; assay type: functional
Procedure, shortened: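 BMDMs (bone marrow cells in RPMI 1640 with 10% FCS and 20% L929-conditioned medium) were preincubated 30 min with pertussis toxin (100 ng/mL), then stimulated with peptide for 6 h. CXCL2 in the supernatant was measured by ELISA. Mean ± SEM from three independent experiments, unpaired t test.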

[22] = Cytotoxicity against mouse BMDM at 5 to 20 ug/ml by MTT assay
Mus musculus [23] = experiment: Stimulation of innate immune response in Kunming mouse assessed as increase of TNFalpha level in peritoneal lavage at 10 mg/kg, ip after 5 hrs; assay type: functional, organism-based; parameters: dose 10 mg/kg; procedure, shortened: as §4
RAW264.7 [24] = experiment: Inhibition of PGN-induced TNFalpha production in mouse RAW264.7 cells 2 to 50 ug/ml after 6 hrs by ELISA; assay type: functional, cell-based
Mus musculus [25] = experiment: Stimulation of innate immune response in clodronate liposomes treated Kunming mouse monocytes depletion model assessed as increase of CXCL2 production in peritoneal lavage at 10 mg/kg, ip; assay type: functional, organism-based; parameters: dose 10 mg/kg

Chain of Mitogen-activated protein kinase 1 and 3 (ERK2 and ERK1) (Mus musculus) (P63085 whole entry, looked up): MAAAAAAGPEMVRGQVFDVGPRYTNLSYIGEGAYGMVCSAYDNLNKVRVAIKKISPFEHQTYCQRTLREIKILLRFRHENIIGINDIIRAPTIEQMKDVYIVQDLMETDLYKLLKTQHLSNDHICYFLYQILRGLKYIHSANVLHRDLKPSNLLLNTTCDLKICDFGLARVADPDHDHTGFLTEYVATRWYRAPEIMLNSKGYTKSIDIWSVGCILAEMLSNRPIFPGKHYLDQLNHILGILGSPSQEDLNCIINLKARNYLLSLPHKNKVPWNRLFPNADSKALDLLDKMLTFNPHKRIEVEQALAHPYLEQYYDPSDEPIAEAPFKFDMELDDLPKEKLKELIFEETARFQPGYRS
Chain of Mitogen-activated protein kinase 1 and 3 (ERK2 and ERK1) (Mus musculus) (Q63844 whole entry, looked up): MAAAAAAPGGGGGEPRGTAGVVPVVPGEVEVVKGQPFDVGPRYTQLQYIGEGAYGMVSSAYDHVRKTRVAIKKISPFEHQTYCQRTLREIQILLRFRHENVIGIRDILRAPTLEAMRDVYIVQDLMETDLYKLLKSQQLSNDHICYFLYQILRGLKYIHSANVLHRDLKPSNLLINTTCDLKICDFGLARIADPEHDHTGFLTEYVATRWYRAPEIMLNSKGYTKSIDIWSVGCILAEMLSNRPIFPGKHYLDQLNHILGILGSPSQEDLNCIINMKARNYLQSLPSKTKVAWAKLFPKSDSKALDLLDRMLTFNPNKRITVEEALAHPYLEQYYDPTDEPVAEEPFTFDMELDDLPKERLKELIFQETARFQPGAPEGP

## CC[C@H](C)[C@H](NC(=O)[C@@H](NC(=O)[C@H](CCCNC(=N)N)NC(=O)[C@@H]1CCCN1C(=O)[C@H](CCCCN)NC(=O)[C@H](CCCCN)NC(=O)[C@H](Cc1ccccc1)NC(=O)[C@H](Cc1ccccc1)NC(=O)[C@H](CCCCN)NC(=O)[C@H](CCCCN)NC(=O)[C@H](C)NC(=O)[C@H](CCCNC(=N)N)NC(=O)[C@H](CCCCN)NC(=O)[C@H](CCCCN)NC(=O)[C@@H](NC(=O)[C@H](CO)NC(=O)[C@H](CC(N)=O)NC(=O)[C@H](CCCCN)NC(=O)[C@H](CC(C)C)NC(=O)[C@H](CCCCN)NC(=O)[C@H](CCCCN)NC(=O)[C@H](Cc1ccccc1)NC(=O)[C@H](Cc1ccccc1)NC(=O)[C@@H](N)CCCCN)C(C)C)C(C)C)C(=O)NCC(=O)N[C@H](C(=O)N[C@@H](CO)C(=O)N[C@H](C(=O)N1CCC[C@H]1C(=O)N[C@@H](Cc1ccccc1)C(=O)O)[C@@H](C)CC)C(C)C (H-KFFKKLKNSVKKRAKKFFKKPRVIGVSIPF-OH)
RAW264.7 [1]
  Activity: inactive
Mus musculus [2]
  survival at 10 mg/kg: > 60%
BMDM [3]
  Activity: Active
BMDM [4]
  Activity: Active
Mus musculus [5]
  Activity: inactive
[6]
  Activity: Active
[7]
  Activity: tde
Mus musculus [8]
  survival at 10 mg/kg: 63%
BMDM [9]
  Activity: Active
RAW264.7 [10]
  Activity: inactive
[11]
  Activity: 979.6 pg/mL
[12]
  half-life: < 60 min
BMDM [13]
  Activity: inactive
Mus musculus [14]
  Activity: Active
Mus musculus [15]
  Activity: Active
BMDM [16]
  Activity: Active
Mus musculus [17]
  Activity: inactive
BMDM [18]
  Activity: Active
[19]
  fold change (FC): 25
[20]
  fold change (FC): 4.5
BMDM [21]
  Activity: inactive
[22]
  Activity: Non-toxic
Mus musculus [23]
  Activity: inactive
RAW264.7 [24]
  inhibition: inactive
Mus musculus [25]
  Activity: inactive
